# Data taken from ChEMBL document CHEMBL1667822, “Selective antagonists of mouse trace amine-associated receptor 1 (mTAAR1): discovery of EPPTB (RO5212773)” (Bioorg Med Chem Lett, 2011).
# Tests used:
# [1] = target: 5-hydroxytryptamine receptor 2A (Homo sapiens) (UniProt P28223); assay: Displacement of [3H]Ketanserin from human recombinant 5HT2A receptor expressed in HEK293 cells; assay type: cell-based; conditions: concentration not given here
# [2] = target: B2 bradykinin receptor (Homo sapiens) (UniProt P30411); assay: Displacement of [3H]bradykinin from human recombinant bradykinin B2 receptor expressed in CHO cells; assay type: cell-based; conditions: concentration not given here
# [3] = target: T1, Trace amine-associated receptor 1 (Rattus norvegicus, UniProt Q923Y9); assay: Antagonist activity at rat TAAR1 assessed as reversal of endogenous beta-PEA effect; assay type: functional
# Method in brief: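 cAMP functional assay in vitro measuring reversal of the effect of endogenous agonist beta-PEA; 100% antagonistic efficacy defined as 0% min% stimulation. Residual stimulation by beta-PEA recorded at the maximum test-compound concentration. Values are the average of at least two independent experiments; duplicates typically within a twofold margin.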
# [4] = target: T2, Trace amine-associated receptor 1 (Mus musculus, UniProt Q923Y8); assay: Inhibition of mouse TAAR1
# [5] = target: Cannabinoid receptor 1 (Homo sapiens) (UniProt P21554); assay: Inhibition of human cannabinoid CB1 receptor at 10 uM
# CHO = assay: Displacement of [3H]DADLE from human recombinant delta 2 opioid receptor expressed in CHO cells; assay type: cell-based; conditions: dose or concentration not given here
# [6] = target: Muscarinic acetylcholine receptor M1 (Homo sapiens) (UniProt P11229); assay: Displacement of [3H]pirenzepine from human recombinant muscarinic M1 receptor expressed in CHO cells; assay type: cell-based; conditions: concentration not given here
# [7] = target: Adenosine receptor A3 (Homo sapiens) (UniProt P0DMS8); assay: Displacement of [3H]AB-MECA from human recombinant A3 receptor expressed in HEK293 cells; assay type: cell-based; conditions: concentration not given here
# [8] = Volume of distribution at steady state in mouse at 2.5 mg/kg, iv; assay type: ADME, organism-based; parameters: dose 2.5 mg/kg, route intravenous; conditions: in vivo, read-out: Vdss
# Method in brief: (§1)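 Single-dose pharmacokinetics in mice with parenteral dosing, either 2.5 mg/kg iv or 5 mg/kg ip. Drug levels were measured in plasma, with brain exposure taken as the brain/plasma concentration ratio.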
# [9] = target: Adenosine receptor A2a (Homo sapiens) (UniProt P29274); assay: Displacement of [3H]CGS21680 from human recombinant A2A receptor expressed in HEK293 cells; assay type: cell-based; conditions: concentration not given here
# [10] = target: Histamine H1 receptor (Homo sapiens) (UniProt P35367); assay: Displacement of [3H]pyrilamine from human recombinant histamine H1 receptor expressed in HEK293 cells; assay type: cell-based; conditions: concentration not given here
# Rattus norvegicus [11] = species: Rattus norvegicus; assay: Displacement of [3H]batrachotoxinin from sodium channel in rat cerebral cortex; assay type: tissue-based; conditions: concentration not given here
# Rattus norvegicus [12] = species: Rattus norvegicus; assay: Inhibition of rat ca2+ channel verapamil site at 10 uM
# [13] = Half life in mouse at 2.5 mg/kg, iv; assay type: ADME, organism-based; parameters: dose 2.5 mg/kg, route intravenous; conditions: in vivo
# Method in brief: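 Single-dose pharmacokinetics in mice comparing parenteral routes: intravenous at 2.5 mg/kg and intraperitoneal at 5 mg/kg. Plasma concentrations were followed over time. Bioavailability was derived for the ip route, and Cmax was taken from the ip plasma profile.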
# [14] = target: Vasopressin V1a receptor (Homo sapiens) (UniProt P37288); assay: Displacement of [3H]AVP from human recombinant V1a receptor expressed in H recombinant CHO cells; assay type: cell-based; conditions: concentration not given here
# [15] = target: D(1A) dopamine receptor (Homo sapiens) (UniProt P21728); assay: Displacement of [3H]SCH 23390 from human recombinant dopamine D1 receptor expressed in CHO cells; assay type: cell-based; conditions: concentration not given here
# [16] = target: T2, Trace amine-associated receptor 1; assay: Antagonist activity at mouse TAAR1 assessed as reversal of endogenous beta-PEA effect; assay type: functional
# Method in brief: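 Mouse TAAR1 antagonist dose–response run as an in vitro cAMP functional assay. Efficacy is the reversal of the effect of the endogenous agonist β-PEA, with 100% efficacy defined as 0% min% stim. Values are averages of at least two independent experiments.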
# [17] = target: Adrenergic receptor alpha-1 (Rattus norvegicus) (UniProt P15823+P23944+P43140); assay: Displacement of [3H]prazosine from alpha1 receptor in rat cerebral cortex; assay type: tissue-based; conditions: concentration not given here
# [18] = target: Thromboxane A2 receptor (Homo sapiens) (UniProt P21731); assay: Displacement of [3H]SQ 29548 from human recombinant TXA2 receptor expressed in HEK293 cells; assay type: cell-based; conditions: concentration not given here
# Rattus norvegicus [19] = species: Rattus norvegicus; assay: Displacement of [3H]GABA from GABA receptor in rat cerebral cortex; assay type: tissue-based; conditions: concentration not given here
# [20] = target: T1, Trace amine-associated receptor 1; assay: Inhibition of rat TAAR1
# Method in brief: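 In vitro cAMP functional assay with antagonism read as reversal of the response to the endogenous agonist beta-PEA. Efficacy was scaled so that 100% equals 0% minimum stimulation. Residual beta-PEA stimulation was taken at the highest test-compound concentration. Values are means of at least two independent experiments, with duplicates typically within a twofold margin.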
# Homo sapiens = species: Homo sapiens; assay: Inhibition of human vasoactive intestinal peptide receptor VPAC1 at 10 uM
# [21] = target: Melatonin receptor type 1A (Homo sapiens) (UniProt P48039); assay: Displacement of [125I]2-iodomelatonin from human recombinant MT1 receptor expressed in CHO cells; assay type: cell-based; conditions: concentration not given here
# [22] = target: Beta-1 adrenergic receptor (Homo sapiens) (UniProt P08588); assay: Displacement of [3H](-)CGP 12177 from human recombinant beta1 receptor expressed in HEK293 cells; assay type: cell-based; conditions: concentration not given here
# [23] = target: Sodium-dependent serotonin transporter (Homo sapiens) (UniProt P31645); assay: Inhibition of human serotonin transporter at 10 uM
# Rattus norvegicus [24] = species: Rattus norvegicus; assay: Inhibition of rat GABA chloride channel at 10 uM
# [25] = target: Trace amine-associated receptor 1 (Mus musculus) (UniProt Q923Y8); assay: Antagonist activity at mouse TAAR1 assessed as residual stimulation by in vitro cAMP functional assay relative to control; parameters: concentration or dose not given beside the values
# Method in brief: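 Mouse TAAR1 in vitro cAMP functional assay using the endogenous agonist β-PEA. The read-out is the residual β-PEA stimulation remaining at the maximum test-compound concentration. Values are averages of at least two independent experiments.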
# [26] = Ratio of drug level in brain to plasma in mouse at 5 mg/kg, ip; assay type: ADME, organism-based; parameters: dose 5 mg/kg, route intraperitoneal; conditions: read-out: BPR; method in brief: as §1
# [27] = target: Muscarinic acetylcholine receptor M3 (Homo sapiens) (UniProt P20309); assay: Displacement of [3H]4-DAMP from human recombinant muscarinic M3 receptor expressed in CHO cells; assay type: cell-based; conditions: concentration not given here
# [28] = target: Beta-2 adrenergic receptor (Homo sapiens) (UniProt P07550); assay: Displacement of [3H](-)CGP 12177 from human recombinant beta2 receptor expressed in CHO cells; assay type: cell-based; conditions: concentration not given here
# [29] = target: Sodium-dependent noradrenaline transporter (Homo sapiens) (UniProt P23975); assay: Inhibition of human norepinephrine transporter at 10 uM
# [30] = target: monoamine oxidase-A (MAO-A) (Rattus norvegicus, UniProt P21396); assay: Inhibition of rat monoamine oxidase-A at 10 uM
# [31] = target: Neuromedin-K receptor (Homo sapiens) (UniProt P29371); assay: Displacement of [3H]SR 142801 from human recombinant NK3 receptor expressed in CHO cells; assay type: cell-based; conditions: concentration not given here
# [32] = target: Neuropeptide Y receptor type 2 (Homo sapiens) (UniProt P49146); assay: Displacement of [125I]peptide YY from human recombinant Y2 receptor expressed in KAN-TS cells; assay type: cell-based; conditions: concentration not given here
# [33] = target: Cholecystokinin receptor type A (Homo sapiens) (UniProt P32238); assay: Inhibition of human cholecystokinin 1 receptor at 10 uM
# T1 sequence (Q923Y9 whole entry): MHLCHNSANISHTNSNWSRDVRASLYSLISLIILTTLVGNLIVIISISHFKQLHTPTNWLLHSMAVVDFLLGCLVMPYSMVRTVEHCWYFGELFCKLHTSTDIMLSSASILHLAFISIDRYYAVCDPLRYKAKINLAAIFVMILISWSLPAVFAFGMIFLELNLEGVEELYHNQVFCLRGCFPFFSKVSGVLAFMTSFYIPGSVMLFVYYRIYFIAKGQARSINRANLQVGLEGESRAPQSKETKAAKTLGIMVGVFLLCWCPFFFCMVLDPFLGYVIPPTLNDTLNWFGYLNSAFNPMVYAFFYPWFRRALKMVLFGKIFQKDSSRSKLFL
# T2 sequence (Q923Y8 whole entry): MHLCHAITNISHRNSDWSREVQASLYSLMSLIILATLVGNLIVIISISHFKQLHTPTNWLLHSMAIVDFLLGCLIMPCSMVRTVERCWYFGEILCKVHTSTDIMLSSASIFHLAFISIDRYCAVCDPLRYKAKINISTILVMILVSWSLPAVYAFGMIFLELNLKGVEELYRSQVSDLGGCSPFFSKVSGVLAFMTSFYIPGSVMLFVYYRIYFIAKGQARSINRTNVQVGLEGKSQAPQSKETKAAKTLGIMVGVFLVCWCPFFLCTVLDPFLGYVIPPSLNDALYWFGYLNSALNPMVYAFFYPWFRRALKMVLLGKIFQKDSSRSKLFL
# Sequence of D(1A) dopamine receptor (Homo sapiens) (P21728 whole entry): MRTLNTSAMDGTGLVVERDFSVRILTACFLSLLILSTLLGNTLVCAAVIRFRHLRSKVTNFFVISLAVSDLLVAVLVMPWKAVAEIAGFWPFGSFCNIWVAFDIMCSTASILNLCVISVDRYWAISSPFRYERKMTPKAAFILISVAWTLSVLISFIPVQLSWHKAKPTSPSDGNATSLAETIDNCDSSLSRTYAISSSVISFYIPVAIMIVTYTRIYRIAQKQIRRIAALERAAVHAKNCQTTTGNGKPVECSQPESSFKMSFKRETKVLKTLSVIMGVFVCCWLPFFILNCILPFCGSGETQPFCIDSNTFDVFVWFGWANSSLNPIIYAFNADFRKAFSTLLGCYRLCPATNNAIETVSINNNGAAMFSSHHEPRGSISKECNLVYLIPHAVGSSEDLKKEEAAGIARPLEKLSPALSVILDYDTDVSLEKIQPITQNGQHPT
# Sequence of Beta-2 adrenergic receptor (Homo sapiens) (P07550 whole entry, looked up): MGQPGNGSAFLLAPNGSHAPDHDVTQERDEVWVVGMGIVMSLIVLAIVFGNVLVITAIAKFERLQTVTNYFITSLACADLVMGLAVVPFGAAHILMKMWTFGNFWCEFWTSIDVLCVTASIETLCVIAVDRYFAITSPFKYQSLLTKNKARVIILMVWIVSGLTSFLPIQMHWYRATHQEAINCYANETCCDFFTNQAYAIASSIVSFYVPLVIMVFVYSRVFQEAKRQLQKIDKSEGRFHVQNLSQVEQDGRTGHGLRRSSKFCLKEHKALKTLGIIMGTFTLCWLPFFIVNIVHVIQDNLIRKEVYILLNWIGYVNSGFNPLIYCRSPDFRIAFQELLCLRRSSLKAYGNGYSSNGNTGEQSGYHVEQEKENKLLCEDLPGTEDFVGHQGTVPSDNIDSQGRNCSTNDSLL
# Sequence of Muscarinic acetylcholine receptor M3 (Homo sapiens) (P20309 whole entry, looked up): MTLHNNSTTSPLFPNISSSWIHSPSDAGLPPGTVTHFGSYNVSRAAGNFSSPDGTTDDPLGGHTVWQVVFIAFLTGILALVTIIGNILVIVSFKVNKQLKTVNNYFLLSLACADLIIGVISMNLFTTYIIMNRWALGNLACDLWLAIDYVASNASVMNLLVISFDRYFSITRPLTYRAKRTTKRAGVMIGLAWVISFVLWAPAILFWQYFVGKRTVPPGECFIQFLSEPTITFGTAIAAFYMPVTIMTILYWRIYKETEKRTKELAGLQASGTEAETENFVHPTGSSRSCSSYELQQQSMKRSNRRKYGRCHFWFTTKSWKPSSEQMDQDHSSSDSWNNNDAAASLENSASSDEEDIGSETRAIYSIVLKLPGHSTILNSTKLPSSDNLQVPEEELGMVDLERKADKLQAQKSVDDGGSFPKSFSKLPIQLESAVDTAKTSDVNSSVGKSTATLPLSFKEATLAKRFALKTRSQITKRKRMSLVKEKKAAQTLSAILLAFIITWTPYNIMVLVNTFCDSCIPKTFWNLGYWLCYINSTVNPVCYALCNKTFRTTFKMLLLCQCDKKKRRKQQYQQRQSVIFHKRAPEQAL
# Sequence of Cannabinoid receptor 1 (Homo sapiens) (P21554 whole entry): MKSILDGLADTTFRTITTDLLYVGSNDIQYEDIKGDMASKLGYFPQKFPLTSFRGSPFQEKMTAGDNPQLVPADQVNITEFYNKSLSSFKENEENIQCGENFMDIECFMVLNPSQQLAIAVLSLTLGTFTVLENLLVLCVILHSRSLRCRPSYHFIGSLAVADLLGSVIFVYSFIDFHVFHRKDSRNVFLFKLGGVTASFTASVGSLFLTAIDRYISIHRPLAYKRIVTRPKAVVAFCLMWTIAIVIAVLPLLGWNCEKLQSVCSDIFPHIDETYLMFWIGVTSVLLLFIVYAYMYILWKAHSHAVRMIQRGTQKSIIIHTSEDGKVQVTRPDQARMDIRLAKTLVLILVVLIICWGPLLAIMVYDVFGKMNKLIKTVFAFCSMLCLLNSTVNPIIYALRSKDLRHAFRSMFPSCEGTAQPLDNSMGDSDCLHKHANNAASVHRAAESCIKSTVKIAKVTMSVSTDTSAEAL
# Sequence of Adenosine receptor A3 (Homo sapiens) (P0DMS8 whole entry): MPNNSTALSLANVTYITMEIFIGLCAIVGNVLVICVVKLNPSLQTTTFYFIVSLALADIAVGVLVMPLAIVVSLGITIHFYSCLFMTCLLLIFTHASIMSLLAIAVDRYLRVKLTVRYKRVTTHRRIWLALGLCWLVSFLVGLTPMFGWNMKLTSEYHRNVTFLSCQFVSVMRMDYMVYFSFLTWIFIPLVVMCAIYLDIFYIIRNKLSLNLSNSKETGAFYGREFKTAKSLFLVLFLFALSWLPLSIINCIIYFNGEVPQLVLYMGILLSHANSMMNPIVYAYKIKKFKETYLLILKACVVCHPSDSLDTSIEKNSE
# Sequence of monoamine oxidase-A (MAO-A) (P21396 whole entry): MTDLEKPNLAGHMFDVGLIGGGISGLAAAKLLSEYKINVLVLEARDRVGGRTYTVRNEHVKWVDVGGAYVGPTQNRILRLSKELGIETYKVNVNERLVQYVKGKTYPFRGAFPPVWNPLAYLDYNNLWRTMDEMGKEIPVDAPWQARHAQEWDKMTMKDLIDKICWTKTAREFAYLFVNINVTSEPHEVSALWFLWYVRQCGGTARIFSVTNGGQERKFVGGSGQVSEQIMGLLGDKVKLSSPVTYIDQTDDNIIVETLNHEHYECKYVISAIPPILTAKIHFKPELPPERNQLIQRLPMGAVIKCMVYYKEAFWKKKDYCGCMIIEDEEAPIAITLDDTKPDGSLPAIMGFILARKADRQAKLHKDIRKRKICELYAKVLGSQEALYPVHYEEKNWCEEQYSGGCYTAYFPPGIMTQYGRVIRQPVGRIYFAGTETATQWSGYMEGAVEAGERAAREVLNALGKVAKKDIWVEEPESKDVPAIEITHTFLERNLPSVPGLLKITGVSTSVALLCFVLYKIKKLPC
# Sequence of Neuromedin-K receptor (Homo sapiens) (P29371 whole entry): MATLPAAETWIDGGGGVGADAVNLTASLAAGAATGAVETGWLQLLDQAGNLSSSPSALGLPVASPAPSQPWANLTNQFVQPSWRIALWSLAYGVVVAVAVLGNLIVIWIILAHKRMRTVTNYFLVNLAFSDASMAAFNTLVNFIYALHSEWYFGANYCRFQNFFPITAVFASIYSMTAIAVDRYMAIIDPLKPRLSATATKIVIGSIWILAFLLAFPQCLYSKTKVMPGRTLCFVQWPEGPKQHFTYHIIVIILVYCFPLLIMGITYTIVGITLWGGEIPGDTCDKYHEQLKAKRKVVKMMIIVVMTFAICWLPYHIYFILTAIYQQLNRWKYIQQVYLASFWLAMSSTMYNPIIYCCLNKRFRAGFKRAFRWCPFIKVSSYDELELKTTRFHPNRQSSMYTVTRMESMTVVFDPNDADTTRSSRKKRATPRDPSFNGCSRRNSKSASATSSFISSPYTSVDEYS
# Sequence of 5-hydroxytryptamine receptor 2A (Homo sapiens) (P28223 whole entry): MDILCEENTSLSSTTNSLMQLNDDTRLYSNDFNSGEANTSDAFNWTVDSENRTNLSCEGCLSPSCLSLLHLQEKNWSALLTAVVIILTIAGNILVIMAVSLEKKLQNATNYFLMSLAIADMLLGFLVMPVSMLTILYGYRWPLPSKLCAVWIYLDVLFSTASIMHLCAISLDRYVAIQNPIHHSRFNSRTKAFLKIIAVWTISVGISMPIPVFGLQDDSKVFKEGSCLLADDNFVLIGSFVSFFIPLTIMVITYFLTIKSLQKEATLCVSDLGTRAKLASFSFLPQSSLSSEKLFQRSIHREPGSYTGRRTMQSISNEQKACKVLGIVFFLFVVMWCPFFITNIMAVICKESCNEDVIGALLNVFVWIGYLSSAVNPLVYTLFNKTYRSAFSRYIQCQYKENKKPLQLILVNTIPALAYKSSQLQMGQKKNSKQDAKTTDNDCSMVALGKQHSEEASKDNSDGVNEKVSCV
# Sequence of Histamine H1 receptor (Homo sapiens) (P35367 whole entry): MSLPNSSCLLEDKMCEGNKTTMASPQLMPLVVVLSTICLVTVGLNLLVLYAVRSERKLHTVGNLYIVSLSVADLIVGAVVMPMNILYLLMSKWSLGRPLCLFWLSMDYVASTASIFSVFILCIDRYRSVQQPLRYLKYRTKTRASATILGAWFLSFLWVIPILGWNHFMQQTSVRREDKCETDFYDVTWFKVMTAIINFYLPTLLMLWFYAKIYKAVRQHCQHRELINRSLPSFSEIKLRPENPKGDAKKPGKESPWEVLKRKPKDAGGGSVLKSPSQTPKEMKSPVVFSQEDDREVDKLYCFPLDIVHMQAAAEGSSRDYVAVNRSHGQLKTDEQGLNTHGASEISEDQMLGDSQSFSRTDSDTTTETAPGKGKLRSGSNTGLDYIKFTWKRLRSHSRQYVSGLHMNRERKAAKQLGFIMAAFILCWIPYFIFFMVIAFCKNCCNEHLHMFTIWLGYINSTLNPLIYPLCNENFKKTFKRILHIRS
# Sequence of Trace amine-associated receptor 1 (Mus musculus) (Q923Y8 whole entry): as the sequence (Q923Y8 whole entry) above
smiles,measurement,setting,value
CCOc1cccc(NC(=O)c2ccc(N3CCCC3)c(C(F)(F)F)c2)c1,inhibition,[1],21%
same,inhibition,[2],2%
same,IC50,[3],4540 nM
same,Ki,[4],0.9 nM
same,inhibition,[5],38%
same,inhibition,CHO,28%
same,inhibition,[6],4%
same,inhibition,[7],80%
same,Vd,[8],3.7 L/kg
same,inhibition,[9],13%
same,inhibition,[10],6%
same,inhibition,Rattus norvegicus [11],88%
same,inhibition,Rattus norvegicus [12],16%
same,half-life,[13],1.9 h
same,inhibition,[14],9%
same,inhibition,[15],25%
same,IC50,[16],28 nM
same,inhibition,[17],8%
same,inhibition,[18],8%
same,inhibition,Rattus norvegicus [19],10%
same,Ki,[20],942 nM
same,inhibition,Homo sapiens,13%
same,inhibition,[21],54%
same,inhibition,[22],4%
same,inhibition,[23],-7%
same,inhibition,Rattus norvegicus [24],63%
same,Activity,[25],-12%
same,Kp,[26],0.5
same,inhibition,[27],-10%
same,inhibition,[28],6%
same,inhibition,[29],44%
same,inhibition at 10 µM,[30],61%
same,inhibition,[31],22%
same,inhibition,[32],6%
same,inhibition,[33],57%
